Calls of active or inactive are those of the source. No cut-off for these calls is given here.
Key:
[1] = Cytotoxicity against human MT4 cells by MTT method; format: cell-based
Method in brief: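 Mock-infected MT-4 cells, run in parallel with the antiviral test; CC50 = concentration reducing viability by 50%, read by MTT. Triplicate samples.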

[2] = system: Human immunodeficiency virus 1; assay: Antiviral activity against HIV1 in MT4 cells assessed as reduction of virus induced cytopathogenicity by MTT method; format: functional, organism-based; details: Human immunodeficiency virus 1, MT4
Method in brief: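 MT-4 cells infected with wild-type HIV-1; EC50 = concentration giving 50% protection of cells from virus-induced cytopathogenicity, viability read by MTT. Triplicate samples.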

[3] = Selectivity index, ratio of CC50 for human MT4 cells to EC50 for HIV1 cells; format: toxicity, cell-based; details: read-out: Ratio CC50/EC50
Method in brief: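 Ratio of CC50 (mock-infected MT-4 viability, MTT) to EC50 (50% protection of MT-4 cells from HIV-1 cytopathogenicity, MTT), both taken from the same parallel cell-based run.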

[4] = system: Human immunodeficiency virus 1; assay: Antiviral activity against HIV1 with reverse transcriptase Y181C mutation; format: functional, organism-based
Method in brief: (§1)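 MT-4 cells infected with the mutant HIV-1 strain; protection from virus-induced cytopathogenicity read by MTT. EC50 is the concentration (µM) giving 50% protection. Cytotoxicity was assayed in parallel on mock-infected MT-4 cells by MTT. Triplicate samples.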

[5] = system: Human immunodeficiency virus 1; assay: Antiviral activity against HIV1 with reverse transcriptase K103R mutation; format: functional, organism-based; method in brief: as §1
[6] = molecular target: Human immunodeficiency virus type 1 reverse transcriptase (Human immunodeficiency virus 1, UniProt Q72547); assay: Inhibition of HIV1 virion-associated reverse transcriptase

Structure (SMILES): Cc1ccc2c(c1)C(=O)N(CCO/C(=N\c1ccc(Br)cc1)SS/C(=N/c1ccc(Br)cc1)OCCN1C(=O)c3ccc(C)cc3C1=O)C2=O
- CC50 [1]: > 100 µM
- EC50 [2]: 1.3 µM
- selectivity ratio [3]: > 77

Structure (SMILES): O=C1c2ccccc2C(=O)N1CCO/C(=N\c1cccc(Cl)c1Cl)SS/C(=N/c1cccc(Cl)c1Cl)OCCN1C(=O)c2ccccc2C1=O
- CC50 [1]: 37 µM
- EC50 [2]: 18 µM
- selectivity ratio [3]: 2.1

Structure (SMILES): O=C1c2ccccc2C(=O)N1CCO/C(=N\c1ccc(Cl)c([N+](=O)[O-])c1)SS/C(=N/c1ccc(Cl)c([N+](=O)[O-])c1)OCCN1C(=O)c2ccccc2C1=O
- CC50 [1]: 18 µM
- EC50 [2]: 0.07 µM
- selectivity ratio [3]: 257

Structure (SMILES): O=C1c2ccccc2C(=O)N1CCO/C(=N\c1ccccc1)SS/C(=N/c1ccccc1)OCCN1C(=O)c2ccccc2C1=O
- CC50 [1]: 80 µM
- EC50 [2]: 0.35 µM
- selectivity ratio [3]: 229

Structure (SMILES): O=C1c2ccccc2C(=O)N1CCO/C(=N\c1cccc([N+](=O)[O-])c1)SS/C(=N/c1cccc([N+](=O)[O-])c1)OCCN1C(=O)c2ccccc2C1=O
- CC50 [1]: > 100 µM
- EC50 [2]: 0.7 µM
- selectivity ratio [3]: > 143

Structure (SMILES): O=C1c2ccccc2C(=O)N1CCO/C(=N\c1ccc(F)cc1)SS/C(=N/c1ccc(F)cc1)OCCN1C(=O)c2ccccc2C1=O
- CC50 [1]: 29 µM
- EC50 [2]: 0.02 µM
- selectivity ratio [3]: 1450

Structure (SMILES): O=C1c2ccccc2C(=O)N1CCO/C(=N\c1cccc2ccccc12)SS/C(=N/c1cccc2ccccc12)OCCN1C(=O)c2ccccc2C1=O
- CC50 [1]: > 100 µM
- EC50 [2]: 8 µM
- selectivity ratio [3]: > 13

Structure (SMILES): O=C1c2ccccc2C(=O)N1CCO/C(=N\Cc1ccccc1)SS/C(=N/Cc1ccccc1)OCCN1C(=O)c2ccccc2C1=O
- CC50 [1]: > 100 µM
- EC50 [2]: 7 µM
- selectivity ratio [3]: > 14

Structure (SMILES): Cc1cc(Br)ccc1/N=C(\OCCN1C(=O)c2ccccc2C1=O)SS/C(=N/c1ccc(Br)cc1C)OCCN1C(=O)c2ccccc2C1=O
- CC50 [1]: 80 µM
- EC50 [2]: 1.8 µM
- selectivity ratio [3]: 44
- EC50 [4]: 35 µM
- Activity [5]: inactive

Structure (SMILES): O=C1c2ccccc2C(=O)N1CCO/C(=N\c1cccc(Br)c1)SS/C(=N/c1cccc(Br)c1)OCCN1C(=O)c2ccccc2C1=O
- CC50 [1]: 89 µM
- EC50 [2]: 6 µM
- selectivity ratio [3]: 15

Structure (SMILES): O=C1c2ccccc2C(=O)N1CCO/C(=N\c1ccc([N+](=O)[O-])cc1)SS/C(=N/c1ccc([N+](=O)[O-])cc1)OCCN1C(=O)c2ccccc2C1=O
- CC50 [1]: > 100 µM
- EC50 [2]: 0.07 µM
- selectivity ratio [3]: > 1430
- EC50 [4]: 57 µM
- EC50 [5]: 62 µM

Structure (SMILES): CC(=O)c1ccc(/N=C(\OCCN2C(=O)c3ccccc3C2=O)SS/C(=N/c2ccc(C(C)=O)cc2)OCCN2C(=O)c3ccccc3C2=O)cc1
- CC50 [1]: > 100 µM
- EC50 [2]: 24 µM
- selectivity ratio [3]: > 4.2

Structure (SMILES): O=C1c2ccccc2C(=O)N1CCO/C(=N\c1ccc(Cl)cc1)SS/C(=N/c1ccc(Cl)cc1)OCCN1C(=O)c2ccccc2C1=O
- CC50 [1]: 88 µM
- EC50 [2]: 0.02 µM
- selectivity ratio [3]: 5500

Structure (SMILES): S=C(NCCc1ccccn1)Nc1ccc(Br)cn1 [TROVIRDINE]
- selectivity ratio [3]: 3000
- IC50 [6]: 1.06 µM

Structure (SMILES): O=C1c2ccccc2C(=O)N1CCO/C(=N\c1cccc(C(F)(F)F)c1)SS/C(=N/c1cccc(C(F)(F)F)c1)OCCN1C(=O)c2ccccc2C1=O
- CC50 [1]: 22 µM
- EC50 [2]: 2.3 µM
- selectivity ratio [3]: 9.6

Structure (SMILES): O=C1c2ccccc2C(=O)N1CCO/C(=N\c1ccccc1Cl)SS/C(=N/c1ccccc1Cl)OCCN1C(=O)c2ccccc2C1=O
- CC50 [1]: 9 µM
- EC50 [2]: > 9 µM
- selectivity ratio [3]: < 1

Structure (SMILES): Cc1ccc(/N=C(\OCCN2C(=O)c3ccccc3C2=O)SS/C(=N/c2ccc(C)cc2)OCCN2C(=O)c3ccccc3C2=O)cc1
- CC50 [1]: 21 µM
- EC50 [2]: 0.04 µM
- selectivity ratio [3]: 525

Structure (SMILES): O=C1c2ccccc2C(=O)N1CCO/C(=N\C1CC1)SS/C(=N/C1CC1)OCCN1C(=O)c2ccccc2C1=O
- CC50 [1]: > 100 µM
- EC50 [2]: > 100 µM

Structure (SMILES): Cc1cc(C)cc(/N=C(\OCCN2C(=O)c3ccccc3C2=O)SS/C(=N/c2cc(C)cc(C)c2)OCCN2C(=O)c3ccccc3C2=O)c1
- CC50 [1]: > 100 µM
- EC50 [2]: 3 µM
- selectivity ratio [3]: > 33

Structure (SMILES): O=C1c2ccccc2C(=O)N1CCO/C(=N\c1cccc(F)c1)SS/C(=N/c1cccc(F)c1)OCCN1C(=O)c2ccccc2C1=O
- CC50 [1]: 38 µM
- EC50 [2]: 5 µM
- selectivity ratio [3]: 7.6

Structure (SMILES): O=C1c2ccccc2C(=O)N1CCO/C(=N\c1cc(F)ccc1F)SS/C(=N/c1cc(F)ccc1F)OCCN1C(=O)c2ccccc2C1=O
- CC50 [1]: 52 µM
- EC50 [2]: 1.3 µM
- selectivity ratio [3]: 40

Structure (SMILES): O=C1c2ccccc2C(=O)N1CCO/C(=N\c1ccc(F)cc1F)SS/C(=N/c1ccc(F)cc1F)OCCN1C(=O)c2ccccc2C1=O
- CC50 [1]: 27 µM
- EC50 [2]: 0.05 µM
- selectivity ratio [3]: 541

Structure (SMILES): O=C1c2ccccc2C(=O)N1CCO/C(=N\c1cc(Cl)cc(Cl)c1)SS/C(=N/c1cc(Cl)cc(Cl)c1)OCCN1C(=O)c2ccccc2C1=O
- CC50 [1]: 42 µM
- EC50 [2]: > 42 µM
- selectivity ratio [3]: < 1

Structure (SMILES): Cc1ccc(/N=C(\OCCN2C(=O)c3ccccc3C2=O)SS/C(=N/c2ccc(C)c(Cl)c2)OCCN2C(=O)c3ccccc3C2=O)cc1Cl
- CC50 [1]: > 100 µM
- EC50 [2]: 0.2 µM
- selectivity ratio [3]: > 500

Structure (SMILES): O=C1c2ccccc2C(=O)N1CCO/C(=N\c1cc(F)cc(F)c1)SS/C(=N/c1cc(F)cc(F)c1)OCCN1C(=O)c2ccccc2C1=O
- CC50 [1]: 37 µM
- EC50 [2]: > 37 µM
- selectivity ratio [3]: < 1

Structure (SMILES): O=C1c2ccccc2C(=O)N1CCO/C(=N\c1ccc(C(F)(F)F)cc1)SS/C(=N/c1ccc(C(F)(F)F)cc1)OCCN1C(=O)c2ccccc2C1=O
- CC50 [1]: > 100 µM
- EC50 [2]: 0.1 µM
- selectivity ratio [3]: > 1000

Structure (SMILES): Cc1ccccc1/N=C(\OCCN1C(=O)c2ccccc2C1=O)SS/C(=N/c1ccccc1C)OCCN1C(=O)c2ccccc2C1=O
- CC50 [1]: 11 µM
- EC50 [2]: > 11 µM
- selectivity ratio [3]: < 1

Structure (SMILES): O=C1c2ccccc2C(=O)N1CCCO/C(=N\c1ccc(Br)cc1)SS/C(=N/c1ccc(Br)cc1)OCCCN1C(=O)c2ccccc2C1=O
- CC50 [1]: > 100 µM
- EC50 [2]: > 100 µM

Structure (SMILES): Cc1cc(Br)cc(C)c1/N=C(\OCCN1C(=O)c2ccccc2C1=O)SS/C(=N/c1c(C)cc(Br)cc1C)OCCN1C(=O)c2ccccc2C1=O
- CC50 [1]: > 100 µM
- EC50 [2]: > 100 µM

Structure (SMILES): O=C1c2ccccc2C(=O)N1CCO/C(=N\c1ccccc1F)SS/C(=N/c1ccccc1F)OCCN1C(=O)c2ccccc2C1=O
- CC50 [1]: 43 µM
- EC50 [2]: 1.2 µM
- selectivity ratio [3]: 36

Structure (SMILES): COc1ccc(/N=C(\OCCN2C(=O)c3ccccc3C2=O)SS/C(=N/c2ccc(OC)cc2)OCCN2C(=O)c3ccccc3C2=O)cc1
- CC50 [1]: 90 µM
- EC50 [2]: 0.06 µM
- selectivity ratio [3]: 1500

Structure (SMILES): c1ccc(CCO/C(=N\c2ccccc2)SS/C(=N/c2ccccc2)OCCc2ccccc2)cc1
- CC50 [1]: 70 µM
- EC50 [2]: 11 µM
- selectivity ratio [3]: 6.4

Structure (SMILES): O=C1Nc2ccc(Cl)cc2C(C#CC2CC2)(C(F)(F)F)O1 (single isomer, unassigned) [EFAVIRENZ]
- EC50 [4]: 0.01 µM
- EC50 [5]: 0.04 µM

Structure (SMILES): O=C1c2ccccc2C(=O)N1CCO/C(=N\c1ccc(Cl)c(Cl)c1)SS/C(=N/c1ccc(Cl)c(Cl)c1)OCCN1C(=O)c2ccccc2C1=O
- CC50 [1]: > 100 µM
- EC50 [2]: 7 µM
- selectivity ratio [3]: > 14

Structure (SMILES): O=C1c2ccccc2C(=O)N1CCO/C(=N\c1ccc(Cl)cc1Cl)SS/C(=N/c1ccc(Cl)cc1Cl)OCCN1C(=O)c2ccccc2C1=O
- CC50 [1]: > 100 µM
- EC50 [2]: 4 µM
- selectivity ratio [3]: > 25

Structure (SMILES): O=C1c2ccccc2C(=O)N1CCO/C(=N\c1c(F)cc(F)cc1F)SS/C(=N/c1c(F)cc(F)cc1F)OCCN1C(=O)c2ccccc2C1=O
- CC50 [1]: 39 µM
- EC50 [2]: 1.2 µM
- selectivity ratio [3]: 33

Structure (SMILES): O=C1c2ccccc2C(=O)N1CCO/C(=N\c1ccc(Br)cc1)SS/C(=N/c1ccc(Br)cc1)OCCN1C(=O)c2ccccc2C1=O
- CC50 [1]: 42 µM
- EC50 [2]: 0.01 µM
- selectivity ratio [3]: 4200
- IC50 [6]: 0.74 µM

Structure (SMILES): O=C1c2ccccc2C(=O)N1CCO/C(=N\c1cccc(Cl)c1)SS/C(=N/c1cccc(Cl)c1)OCCN1C(=O)c2ccccc2C1=O
- CC50 [1]: 36 µM
- EC50 [2]: 0.4 µM
- selectivity ratio [3]: 90

Structure (SMILES): N#Cc1ccc(/N=C(\OCCN2C(=O)c3ccccc3C2=O)SS/C(=N/c2ccc(C#N)cc2)OCCN2C(=O)c3ccccc3C2=O)cc1
- CC50 [1]: > 100 µM
- EC50 [2]: 0.1 µM
- selectivity ratio [3]: > 1000

Structure (SMILES): O=C1c2ccccc2C(=O)N1CCO/C(=N\c1ccc(I)cc1)SS/C(=N/c1ccc(I)cc1)OCCN1C(=O)c2ccccc2C1=O
- CC50 [1]: 48 µM
- EC50 [2]: 0.03 µM
- selectivity ratio [3]: 1600

Structure (SMILES): COc1cccc(/N=C(\OCCN2C(=O)c3ccccc3C2=O)SS/C(=N/c2cccc(OC)c2)OCCN2C(=O)c3ccccc3C2=O)c1
- CC50 [1]: 80 µM
- EC50 [2]: 1.3 µM
- selectivity ratio [3]: 61

Structure (SMILES): O=C1c2ccccc2C(=O)N1CCO/C(=N\c1cc(Cl)ccc1Cl)SS/C(=N/c1cc(Cl)ccc1Cl)OCCN1C(=O)c2ccccc2C1=O
- CC50 [1]: > 100 µM
- EC50 [2]: > 100 µM

Structure (SMILES): O=C1c2ccccc2C(=O)N1CCO/C(=N\c1ccc(Cl)c(C(F)(F)F)c1)SS/C(=N/c1ccc(Cl)c(C(F)(F)F)c1)OCCN1C(=O)c2ccccc2C1=O
- CC50 [1]: > 100 µM
- EC50 [2]: 28 µM
- selectivity ratio [3]: > 3.6
